Measurements reported in ChEMBL document CHEMBL4270541, “Synthesis and antimicrobial evaluation of amino sugar-based naphthoquinones and isoquinoline-5,8-diones and their halogenated compounds” (Eur J Med Chem, 2018).
≈ marks a conversion by molar mass, not a printed value. Calls of active or inactive are those of the source. No cut-off for these calls is given here.

Columns and labels:
Staphylococcus aureus [1] = test: Bactericidal activity against methicillin-resistant Staphylococcus aureus BMB9393 incubated for 24 hrs followed by transfer of microbial suspension to agar plates and measured after 24 hrs post transfer by resazurin dye-based colorimetric analysis; assay type: functional; details: BMB9393, 24 h, read-out: MBC99.9
How it was run: (§1)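 From MIC wells with no visible growth, 10 µL is transferred to agar plates and incubated 24 h at 37°C. MBC is the minimum concentration inhibiting 99.9% of growth. […] Triplicate.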

Staphylococcus simulans [2] = test: Antimicrobial activity against Staphylococcus simulans INCQS 00254 ATCC 27851 after 24 hrs by microdilution assay; assay type: functional; details: INCQS 00254 ATCC 27851, 24 h
Enterococcus faecalis = test: Antimicrobial activity against Enterococcus faecalis INCQS 00234 ATCC 29212 assessed as zone of inhibition at 5 mg/ml after 18 to 24 hrs by disc diffusion method; assay type: functional; details: ATCC 29212 INCQS 00234, read-out: IZ
[3] = test system: Staphylococcus epidermidis; test: Bactericidal activity against Staphylococcus epidermidis INCQS 00016 ATCC 12228 incubated for 24 hrs followed by transfer of microbial suspension to agar plates and measured after 24 hrs post transfer by resazurin dye-based colorimetric analysis; assay type: functional; details: ATCC 12228 INCQS 00016, 24 h, read-out: MBC99.9
How it was run: (§2)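 For MBC, 10 µL from each clear MIC well was plated on agar and incubated 24 h at 37°C. MBC is the minimum concentration inhibiting 99.9% of growth. […] Triplicate.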

Escherichia coli [4] = test: Antimicrobial activity against Escherichia coli INCQS 00033 ATCC 25922 assessed as zone of inhibition at 5 mg/ml after 18 to 24 hrs by disc diffusion method; assay type: functional; details: ATCC 25922 INCQS 00033, read-out: IZ
Pseudomonas aeruginosa [5] = test: Antimicrobial activity against Pseudomonas aeruginosa INCQS 00099 ATCC 27853 assessed as zone of inhibition at 5 mg/ml after 18 to 24 hrs by disc diffusion method; assay type: functional; details: read-out: IZ
Staphylococcus aureus [6] = test: Antimicrobial activity against methicillin-resistant Staphylococcus aureus BMB9393 after 24 hrs by microdilution assay; assay type: functional; details: BMB9393, 24 h
Staphylococcus aureus [7] = test: Bactericidal activity against Staphylococcus aureus INCQS 00015 ATCC 25923 incubated for 24 hrs followed by transfer of microbial suspension to agar plates and measured after 24 hrs post transfer by resazurin dye-based colorimetric analysis; assay type: functional; details: INCQS 00015 ATCC 25923, 24 h, read-out: MBC99.9; how it was run: as §1
[8] = test system: Staphylococcus epidermidis; test: Ratio of MBC99.9 to MIC for Staphylococcus epidermidis INCQS 00016 ATCC 12228; assay type: functional, ATCC 12228 INCQS 00016
How it was run: (§3)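 MBC/MIC ratio from the 24 h, 37°C microdilution MIC and the agar-plating MBC (99.9% growth inhibition). A ratio ≤2 was classed as bactericidal and ≥4 as bacteriostatic.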

Proteus mirabilis = test: Antimicrobial activity against Proteus mirabilis INCQS 00095 ATCC 15290 assessed as zone of inhibition at 5 mg/ml after 18 to 24 hrs by disc diffusion method; assay type: functional; details: read-out: IZ
Staphylococcus aureus [9] = test: Antimicrobial activity against methicillin-resistant Staphylococcus aureus BMB9393 assessed as zone of inhibition at 5 mg/ml after 18 to 24 hrs by disc diffusion method; assay type: functional; details: read-out: IZ
Staphylococcus simulans [10] = test: Antimicrobial activity against Staphylococcus simulans INCQS 00254 ATCC 27851 assessed as zone of inhibition at 5 mg/ml after 18 to 24 hrs by disc diffusion method; assay type: functional; details: read-out: IZ
[11] = test system: Staphylococcus epidermidis; test: Antimicrobial activity against Staphylococcus epidermidis INCQS 00016 ATCC 12228 after 24 hrs by microdilution assay; assay type: functional; details: ATCC 12228 INCQS 00016, 24 h
Pseudomonas aeruginosa [12] = test: Antimicrobial activity against Pseudomonas aeruginosa INCQS 00099 ATCC 27853 after 24 hrs by microdilution assay; assay type: functional; details: INCQS 00099 ATCC 27853, 24 h
Pseudomonas aeruginosa [13] = test: Bactericidal activity against Pseudomonas aeruginosa INCQS 00099 ATCC 27853 incubated for 24 hrs followed by transfer of microbial suspension to agar plates and measured after 24 hrs post transfer by resazurin dye-based colorimetric analysis; assay type: functional; details: INCQS 00099 ATCC 27853, 24 h, read-out: MBC99.9; how it was run: as §2
Staphylococcus aureus [14] = test: Antimicrobial activity against Staphylococcus aureus INCQS 00015 ATCC 25923 assessed as zone of inhibition at 5 mg/ml after 18 to 24 hrs by disc diffusion method; assay type: functional; details: read-out: IZ
Escherichia coli [15] = test: Ratio of MBC99.9 to MIC for Escherichia coli INCQS 00033 ATCC 25922; assay type: functional, ATCC 25922 INCQS 00033; how it was run: as §3
Staphylococcus aureus [16] = test: Ratio of MBC99.9 to MIC for methicillin-resistant Staphylococcus aureus BMB9393; assay type: functional
How it was run: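 MBC (99.9% kill on agar subculture of clear MIC wells, 24 h, 37°C) divided by broth microdilution MIC (24 h, 37°C). Ratio ≤2 taken as bactericidal and ≥4 as bacteriostatic.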

Staphylococcus simulans [17] = test: Bactericidal activity against Staphylococcus simulans INCQS 00254 ATCC 27851 incubated for 24 hrs followed by transfer of microbial suspension to agar plates and measured after 24 hrs post transfer by resazurin dye-based colorimetric analysis; assay type: functional; details: INCQS 00254 ATCC 27851, 24 h, read-out: MBC99.9; how it was run: as §2
Staphylococcus aureus [18] = test: Antimicrobial activity against Staphylococcus aureus INCQS 00015 ATCC 25923 after 24 hrs by microdilution assay; assay type: functional; details: INCQS 00015 ATCC 25923, 24 h
Pseudomonas aeruginosa [19] = test: Ratio of MBC99.9 to MIC for Pseudomonas aeruginosa INCQS 00099 ATCC 27853; assay type: functional; how it was run: as §3
[20] = test system: Staphylococcus epidermidis; test: Antimicrobial activity against Staphylococcus epidermidis INCQS 00016 ATCC 12228 assessed as zone of inhibition at 5 mg/ml after 18 to 24 hrs by disc diffusion method; assay type: functional; details: ATCC 12228 INCQS 00016, read-out: IZ
Escherichia coli [21] = test: Bactericidal activity against Escherichia coli INCQS 00033 ATCC 25922 incubated for 24 hrs followed by transfer of microbial suspension to agar plates and measured after 24 hrs post transfer by resazurin dye-based colorimetric analysis; assay type: functional; details: ATCC 25922 INCQS 00033, 24 h, read-out: MBC99.9; how it was run: as §2
[22] = Hemolytic activity against human erythrocytes assessed as hemolysis at 200 ug/ml after 3 hrs by spectrophotometric analysis relative to control; assay type: ADME, cell-based, Erythrocyte; details: read-out: Activity
How it was run: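 Erythrocytes collected in citrate tubes, washed three times with PBS pH 7.4 by centrifugation and resuspended in PBS. Incubated with compounds at 200 µg/mL for 3 h at 37°C. Released hemoglobin was read in the supernatant at 545 nm against 1% Triton X-100 (complete lysis) and 1% DMSO (negative control). Below 10% hemolysis was taken as hemocompatible. Three independent experiments.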

Staphylococcus aureus [23] = test: Ratio of MBC99.9 to MIC for Staphylococcus aureus INCQS 00015 ATCC 25923; assay type: functional; how it was run: as §3
Escherichia coli [24] = test: Antimicrobial activity against Escherichia coli INCQS 00033 ATCC 25922 after 24 hrs by microdilution assay; assay type: functional; details: ATCC 25922 INCQS 00033, 24 h
Staphylococcus simulans [25] = test: Ratio of MBC99.9 to MIC for Staphylococcus simulans INCQS 00254 ATCC 27851; assay type: functional; how it was run: as §3
Klebsiella pneumoniae = test: Antimicrobial activity against Klebsiella pneumoniae INCQS 00083 ATCC 4352 assessed as zone of inhibition at 5 mg/ml after 18 to 24 hrs by disc diffusion method; assay type: functional; details: read-out: IZ
Escherichia coli [26] = test: Bactericidal activity against Escherichia coli; assay type: functional
Escherichia coli [27] = test: Antimicrobial activity against Escherichia coli; assay type: functional
[28] = test system: Staphylococcus epidermidis; test: Bactericidal activity against Staphylococcus epidermidis INCQS 00016 ATCC 12228 at 256 ug/ml incubated for 24 hrs followed by transfer of microbial suspension to agar plates and measured after 24 hrs post transfer by resazurin dye-based colorimetric analysis; assay type: functional, organism-based; details: ATCC 12228 INCQS 00016; how it was run: as §2
[29] = test system: Staphylococcus epidermidis; test: Antimicrobial activity against Staphylococcus epidermidis INCQS 00016 ATCC 12228 at 256 ug/ml after 24 hrs by microdilution assay; assay type: functional, organism-based; details: ATCC 12228 INCQS 00016

| Structure (SMILES) | MBC (Staphylococcus aureus [1]) [µg/mL] | MIC (Staphylococcus simulans [2]) [µg/mL] | zone of inhibition at 5000 µg/mL (Enterococcus faecalis) [mm] | zone of inhibition at 5000 µg/mL (Escherichia coli [4]) [mm] | zone of inhibition at 5000 µg/mL (Pseudomonas aeruginosa [5]) [mm] | MIC (Staphylococcus aureus [6]) [µg/mL] | MBC (Staphylococcus aureus [7]) [µg/mL] | zone of inhibition at 5000 µg/mL (Proteus mirabilis) [mm] | zone of inhibition at 5000 µg/mL (Staphylococcus aureus [9]) [mm] | zone of inhibition at 5000 µg/mL (Staphylococcus simulans [10]) [mm] | MIC (Pseudomonas aeruginosa [12]) [µg/mL] | MBC (Pseudomonas aeruginosa [13]) [µg/mL] | zone of inhibition at 5000 µg/mL (Staphylococcus aureus [14]) [mm] | Ratio (Escherichia coli [15]) | MBC (Staphylococcus simulans [17]) [µg/mL] | MIC (Staphylococcus aureus [18]) [µg/mL] | Ratio (Pseudomonas aeruginosa [19]) | zone of inhibition at 5000 µg/mL [20] [mm] | MBC (Escherichia coli [21]) [µg/mL] | hemolysis at 3 h, 200 ug/ml [22] [%] | also measured |
| --- | --- | --- | --- | --- | --- | --- | --- | --- | --- | --- | --- | --- | --- | --- | --- | --- | --- | --- | --- | --- | --- |
| NC1=C(Br)C(=O)c2ccccc2C1=O | 64 (≈ 254 µM) | 128 (≈ 508 µM) | 0 | 8 | 14 | 64 (≈ 254 µM) | 64 (≈ 254 µM) | 0 | 16 | 17 | 32 (≈ 127 µM) | 32 (≈ 127 µM) | 10 | 1 | 128 (≈ 508 µM) | 64 (≈ 254 µM) | 1 | 12 | 64 (≈ 254 µM) | 10.1 to 14.4 | MBC [3]: 128 µg/mL (≈ 508 µM); Ratio [8]: 1; MIC [11]: 128 µg/mL (≈ 508 µM); Ratio (Staphylococcus aureus [16]): 1; Ratio (Staphylococcus aureus [23]): 1; MIC (Escherichia coli [24]): 64 µg/mL (≈ 254 µM); Ratio (Staphylococcus simulans [25]): 1; zone of inhibition at 5000 µg/mL (Klebsiella pneumoniae): 0 mm |
| COC(=O)c1c(C)nc(C)c2c1C(=O)C(Br)=C(Nc1ccc(OC)cc1)C2=O |  |  |  |  |  |  |  |  |  |  |  |  |  |  |  |  |  |  |  |  | MBC (Escherichia coli [26]): 2 to 4 µg/mL (≈ 4.49 to 8.98 µM); MIC (Escherichia coli [27]): 2 to 4 µg/mL (≈ 4.49 to 8.98 µM) |
| COC(=O)c1c(CBr)nc(C)c2c1C(=O)C(Br)=C(Nc1ccc(Cl)cc1)C2=O |  |  |  |  |  |  |  |  |  |  |  |  |  |  |  |  |  |  |  |  | MBC (Escherichia coli [26]): 2 to 4 µg/mL (≈ 3.78 to 7.57 µM); MIC (Escherichia coli [27]): 2 to 4 µg/mL (≈ 3.78 to 7.57 µM) |
| NC1=C(Cl)C(=O)c2ccccc2C1=O | 64 (≈ 308 µM) | 128 (≈ 617 µM) | 0 | 10 | 15 | 64 (≈ 308 µM) | 64 (≈ 308 µM) | 0 | 20 | 14 | 16 (≈ 77.1 µM) | 16 (≈ 77.1 µM) | 12 | 1 | 128 (≈ 617 µM) | 64 (≈ 308 µM) | 1 | 21 | 128 (≈ 617 µM) | 10.1 to 14.4 | Activity [28]: inactive; Activity [29]: inactive; Ratio (Staphylococcus aureus [23]): 1; MIC (Escherichia coli [24]): 128 µg/mL (≈ 617 µM); Ratio (Staphylococcus simulans [25]): 1; zone of inhibition at 5000 µg/mL (Klebsiella pneumoniae): 0 mm |
| NC1=CC(=O)c2ccccc2C1=O | 64 (≈ 370 µM) | 64 (≈ 370 µM) | 0 | 20 | 12 | 64 (≈ 370 µM) | 64 (≈ 370 µM) | 0 | 17 | 18 | 64 (≈ 370 µM) | 64 (≈ 370 µM) | 15 | 1 | 64 (≈ 370 µM) | 64 (≈ 370 µM) | 1 | 17 | 32 (≈ 185 µM) | 10.1 to 14.4 | MBC [3]: 128 µg/mL (≈ 739 µM); Ratio [8]: 1; MIC [11]: 128 µg/mL (≈ 739 µM); Ratio (Staphylococcus aureus [23]): 1; MIC (Escherichia coli [24]): 32 µg/mL (≈ 185 µM); Ratio (Staphylococcus simulans [25]): 1; zone of inhibition at 5000 µg/mL (Klebsiella pneumoniae): 0 mm |
